The labels stand for the following.
B1: tRNA (parent)
chain: GUUCCGUUGGCGUAAUGGUAACGCGUCUCCCUCCUAAGGAGAAGACUGCGGGUUCGAGUCCCGUACGGAACG

Variants at the floor of the assay were thinned out. A value given as a limit tells only on which side of the number the result lay.

The variants in the series derive from B1. As to the kind of experiment: yeast fitness relative to wild type (ratio to wild type); higher = fitter; tRNA-Arg(CCU), competitive growth, 37 C, YPD. Summed up:
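Start and end populations of a pooled competition were compared by 100-nucleotide paired-end sequencing of gene amplicons. The Saccharomyces cerevisiae strains carried tRNA-Arg(CCU) gene variants at the native genomic locus, synthesised with a 3% per-site mutation rate at 69 sites, and competed in YPD at 37°C for 24 hours in six parallel replicates. Darwinian fitness relative to wild type was based on the change in genotype frequencies. Genotypes required ≥ 100 starting reads, and estimates < 0.5 were set to 0.5.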
For GUACACUUGGCGUAGAGGUAACGCGUCUCCCUCCUAAGGAGAAGACUGCGGGUUCGAGUCCCGUACUGAACG [U3A C5A G6C A15G U16A G67U], the yeast fitness is ≤ 0.5.
The result for GUACCGUUGGCGUAAUGGUAACGCGUAUCGCUCCUAAGAAGAAGACUGCGGGUUCGAGUCCCGUACGGAACG [U3A C27A C30G G39A] reads ≤ 0.5; that for GUACCGUUGGGAUAAUGGUAAUGCGUCUCCCUCCUAAGGAGAAGACUGCGGGUUCGAGUCCCGUACGGAACG [U3A C11G G12A C22U], ≤ 0.5; that for GUACCGUUGGCGUAAUGGUAAUGCGUCUCCCUCCUAAGAAGAAGACUGCGGGUUCGAGUCCCGUAUGGAACG [U3A C22U G39A C66U], 0.576.
GUACCGUUGGCGUAAUGGUAACGCGUGUCCUUUCUAAGGAGCAGACUGCGGGUUCGAGUCCCGUAUGGACCG [U3A C27G C31U C33U A42C C66U A70C]: the yeast fitness is ≤ 0.5.
Then GUACCGUUGGCGUAAUGGUAACGCGUCUCGCUCCUAAGGAGAAGACUGCGGGUUCGAGUCCCGUACGAAACG [U3A C30G G68A], with ≤ 0.5; and GUACUGUUGGCGUAAUGGUAAGGCGUCUCCCUCGUAGGGAGAAGACUGCGGGUUCGAGUCCCGUGCGGAACG [U3A C5U C22G C34G A37G A65G], with ≤ 0.5; and GUACCGUUGGCGUAAUGGUAACGGGUCUCCCUCCUAAGGAGAAGACUGCGGGUUCGUGUCCCGUACGGAACG [U3A C24G A57U], with ≤ 0.5.
Then GUACCGUUGGCGUAAUGGUAACGCGUCUCUCUCCUAAGGAGAAGACUGCGGGUUCAAGUCCCGUACGGAACG [U3A C30U G56A], with ≤ 0.5; and GUACCGUUGGCGUAAUGGUAACGAGUCCCCCUCCUAAGGAGAAGACUGCGGGUUCGAGUCACGUACGGAACG [U3A C24A U28C C61A], with ≤ 0.5; and GUACCGUUGGAGUAAUGGUAACGCGUCUCCCUCCUAAGGAGAAGACUGCGGGUUCGAGUCCCGUACGGCACG [U3A C11A A69C], with ≤ 0.5.
Regarding GUACCGUUGGCGUAAUGGUAAUGCGUCUCCCUCCUAAGAAGAAGACUGCGGGUUCGAGUCCCGUACGGAACG [U3A C22U G39A], the yeast fitness is ≤ 0.5.
The result for GUACCGUUGGGGUAAUGGUAACGCGUCACCCUCCUAAGGACAAGACUGCGGGUUCGACUCCCGUACGGAACG [U3A C11G U28A G41C G58C] reads ≤ 0.5; that for GUACAGUUGGCGUAAUGGUAACGCGUCUCCCUCCUAAGGAGAAGCCUGCCGGUUCGAGUCCCGUACGGAACG [U3A C5A A45C G50C], ≤ 0.5; that for GUACCGUUGGCGUAAUGGUAACGCGUCUCGCUCCUAAGGAGAAGACUGCGGGUUCGAGUCCCGUAGGGAACG [U3A C30G C66G], ≤ 0.5.
On to GUACCGUUGGCGUAAUGGUAACGUGUCUCCCUCCUAAGGAGAAGACUGCGGGAUCGAGUCCCGUACGGAACG [U3A C24U U53A], for which the yeast fitness amounted to 0.548.
Take GUACCGUUGGCGUAAUGGUAACGGGUCUCCCUCCUAAGGAGAAGACUGCGGGUUCGAGUGCCGUACGGAACG [U3A C24G C60G]: the yeast fitness came out at 0.645.
Consider GUACCGUUGGGGUAAUGGUAACGCGUCUCCCUCCUAAGGACAAGACUGCGGGUUCGACUCCCGUACGGAACG [U3A C11G G41C G58C], for which the yeast fitness worked out at 0.733.
The result for GUAUCGUUGGCGAAAUGGUAACGCGUCUCCCUCCUAAGGAGAAGACUGCGAGUUCGAGUCCCGUACGGAACG [U3A C4U U13A G51A] reads ≤ 0.5; that for GUACCGUUGGCGUAAUGGUAACGCGUCUCACUCCUAAGGAGAAGACUGCGGGUUCGAGUCCCGUACGGAACG [U3A C30A], 0.834.
Turning to GUACCGUUGGCGUAAUGGUAACGCGUCUCGCUCCUAAGGAGAAGACUGCGGGUUCGAGUCCCGUACGGAACG [U3A C30G], the yeast fitness was found to be 0.598.
Then GUACCGUUGGAGUAAUGGUAACGCGUCUCCCUCCUAAGGAGAAGACUGCGGGUUCGAGUCCCGUACGGAACG [U3A C11A], with 0.607; and GUACCGUUGGGGUAAUGGUAACGCGUCUCCCUCCUAAGGAGAAGACUGCGGGUUCGAGUCCCGUACGGAACG [U3A C11G], with 0.643; and GUACCGUUGGCGUAAUGGUAAGGCGUCUUCCUCCUAAGGAGAAGACUGCGGGUUCGAGUCCCAUACGGAACG [U3A C22G C29U G63A], with ≤ 0.5.
Then GUACCGUUGGAGUAAUGGUAACGCGUCUCCCUUCUAAGGAGAAGACUGCGGGUUCGAGUCCCGUACGGACCG [U3A C11A C33U A70C], with ≤ 0.5; and GUACCGUUGGCGUAAUGGUAACGCGUCUCUCUCCUAAGGAGAAGACUGCGGGUUCGAGUCCCGUACAGAACG [U3A C30U G67A], with 0.553; and GUACGGUUGGUGUAAUGGUAACGAGUCUCUCUCCUAAGGAGAAGACUGCGGGUUCGAGUCCCGUACGGAGCG [U3A C5G C11U C24A C30U A70G], with ≤ 0.5.
The result for GUACCGUUGGGGUCAUGGUAACGCGUCUCCCUCCUAAGGAGAAGACUGCGGGUUCGAGUCCUGUACCGAACG [U3A C11G A14C C62U G67C] reads ≤ 0.5; that for GUACCGUUGGCGUAAUGGUAACGCGUCUCGCUCCUAAGGAGAAGGGUGCGGCUUCGAGUCCCGUACGCAACG [U3A C30G A45G C46G G52C G68C], ≤ 0.5.
Take GUAUCGAUGGCAUAAUGGUAACGCGUCUCGCUCCUAAGGAGAAGACUGCGGGUUCGAGUCCCGUACGGAACG [U3A C4U U7A G12A C30G]: the yeast fitness is ≤ 0.5.
GUACCGUUGGCGUAAUGGUAACGAGUCUCUCUCCUAAGGAGAAGACUGCGGGUUCGAGUCCUGUACGGAACG [U3A C24A C30U C62U]: the yeast fitness is ≤ 0.5.
Then GUACCGUUGGCGUAAUGGUAACGCGUUUCCCUCCUAAGGAGAAGACUGCGGGUUCGAGUCCCGUACGGAACG [U3A C27U], with 0.853; and GUACCGUUGGCGUAAUGGUAACGGGUCUCCUUCCUAAGGAGAAGACUGCGGCUUCGAGUCCCGUACGGAACG [U3A C24G C31U G52C], with ≤ 0.5; and GUACCGUUGGCGUAAUGGUAACGCGUGUCCCUCCUAAGGAGACGACUGCGGGUUCGAGUCCCGUACGGAACG [U3A C27G A43C], with ≤ 0.5.
Then GUACCGUUGGGGUCAUGGUAACGGGUCUCCCUCCUAAGGAGAAGACUGCGGGUUCGAGUCCUGUGCGGAACG [U3A C11G A14C C24G C62U A65G], with 0.595; and GUACCGUUGGCGUAAUGGUAACGCGUCUCGCUUCUAAGGAGAAGACUGCGGGUUCGAGUCCCGUACUGAACG [U3A C30G C33U G67U], with ≤ 0.5.
Then GUACCGUUGGCGUAAUGGUAACGCGUAUCCCUCCUAAGGAGAAGACUGCGGGUUCGAGUCCCGUACGGUACG [U3A C27A A69U], with 0.627.

Source of the values: the RNAGym collection of RNA variant scans (doi:10.1126/science.aae0568).
